Sampled rows, rich in hits. Any-hit rate of the full collection: about 1.9%.
SR-BI DiI inh: mouse SR-BI HDL lipid transfer inhibition. ldlA[mSR-BI] CHO cells, DiI-HDL uptake fluorescence, 3 h. 320,000 compounds, 0.96% hits. inhibition, % at 12.5 µM. Q61009;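 active = mean replicate inhibition of at least 70% and a set share of replicates each scoring 70 or more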;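 note: 0% = median of neutral control wells and 100% = median of positive control wells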
GRK2 aptamer HTS: human GRK2 inhibition via aptamer displacement; bead flow cytometry, FAM-aptamer displacement from GRK2; inhibition of aptamer binding, % at 10 µM; 330,000 compounds, 0.59% hits; AID 488847;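 active = inhibition of aptamer binding above 40%, roughly 3 SD of noise, on plates passing a quality check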;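 note: median bead fluorescence of bound FAM aptamer so fluorescent compounds give negative values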
Target sequence (P25098 whole entry, looked up): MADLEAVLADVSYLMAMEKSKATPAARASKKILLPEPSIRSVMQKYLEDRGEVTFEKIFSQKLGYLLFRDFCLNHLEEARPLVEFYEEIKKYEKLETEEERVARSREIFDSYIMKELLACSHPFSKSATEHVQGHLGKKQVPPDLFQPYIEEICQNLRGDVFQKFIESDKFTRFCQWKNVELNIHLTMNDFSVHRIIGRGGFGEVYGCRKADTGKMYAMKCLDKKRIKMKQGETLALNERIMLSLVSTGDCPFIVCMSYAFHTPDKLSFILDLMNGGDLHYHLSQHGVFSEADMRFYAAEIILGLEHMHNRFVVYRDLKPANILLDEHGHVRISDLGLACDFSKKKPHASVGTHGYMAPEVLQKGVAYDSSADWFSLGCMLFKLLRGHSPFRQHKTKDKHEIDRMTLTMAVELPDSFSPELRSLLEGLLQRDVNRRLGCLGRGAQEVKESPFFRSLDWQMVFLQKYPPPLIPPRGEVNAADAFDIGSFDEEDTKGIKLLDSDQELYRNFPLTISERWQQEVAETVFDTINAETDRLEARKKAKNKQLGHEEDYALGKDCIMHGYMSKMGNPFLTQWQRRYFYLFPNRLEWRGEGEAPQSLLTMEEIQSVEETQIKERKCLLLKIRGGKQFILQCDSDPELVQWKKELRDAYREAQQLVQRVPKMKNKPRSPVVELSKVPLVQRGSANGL
SR-BI uptake up: enhances SR-BI lipid uptake from DiI-HDL; 320,000 compounds, 0.096% hits; CHO ldlA[mSR-BI] cells, DiI-HDL uptake fluorescence, 3 h; 100 = double the neutral-control signal; activation, % at 12.5 µM;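 active = mean replicate activation of at least 60% and every replicate at or above 60%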;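 note: 0% = median plate neutral-control signal and 100% = twice that signal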
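Test system: SR-BI-overexpressing, LDLR-lacking CHO cells. Measured by: DiI fluorescence, bottom read. Medium: Ham's F12 with 0.5% BSA, HEPES 25 mM, pH 7.4. Timing: 3 h uptake period with compound, 37 °C.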
Rin1-Abl PPI inh: inhibitors of human Rin1-Abl protein interaction; inhibition, % at 7.35 µM; P00519+Q13671; TR-FRET Rin1/Abl binding, biochemical; 360,000 compounds, 0.4% hits; in the data active = inhibition above about 5%, passing the limit was not always enough
Numbers without * were called inactive; . = no result shown.

SMILES | SR-BI DiI inh | GRK2 aptamer HTS | SR-BI uptake up | Rin1-Abl PPI inh
Cc1ccc(OCCOCCN(C)C)c(Cl)c1 | -64 | 1 | 64* | 1
Cc1ccc(NC(=O)c2ccc3c(=O)n4c(nc3c2)CCC4)cc1S(=O)(=O)N(C)C | 75* | . | -75 | 6
CN1CC[C@@H]2C(=O)N3CCc4ccc(-c5ccc6c(c5)OCO6)cc4[C@@H]3C[C@@H]21 | . | . | . | 1
COc1cccc(NC(=O)c2ccnc(N3CCC(C(=O)NCc4cc(OC)ccc4OC)CC3)c2)c1 | 79* | 2 | -79 | -1
O=C(Nc1cccc(-c2csc(Nc3ccc(Cl)cc3)n2)c1)c1ccccc1 | 98* | 0 | -98 | -1
COc1ccc(C2c3[nH]c4ccccc4c3C[C@H]3C(=O)N(C4CCN(Cc5ccccc5)CC4)CC(=O)N23)c(OC)c1 (some centres undefined) | -35 | 0 | 35 | 2
CC[C@]12c3[nH]c4cc(CCC(=O)N(C)C)ccc4c3CCN1C(=O)[C@@H](CC(=O)NCc1ccco1)C[C@@H]2C(=O)N1CCN(C(=O)C2CC2)CC1 | 3 | 45* | -3 | -4
CCC(=O)NC(c1ccc(C)cc1)c1cc([N+](=O)[O-])c2cccnc2c1O (centres undefined) | -6 | 0 | 6 | 3
O=C(Nc1ccccc1)c1ccc(Nc2c([N+](=O)[O-])cc([N+](=O)[O-])c3ccccc23)cc1 | 88* | 2 | -88 | 6
C/C(=N/Nc1ccc([N+](=O)[O-])cc1)c1ccc(C)cc1C | 48 | 0 | -48 | 2
CC(=NCCCn1ccnc1)C1=C(O)c2ccccc2C1=O | -61 | 0 | 61* | -2
CCc1cc(CN2CCOCC2)c(NC(=O)c2ccccc2)s1 | 23 | 1 | -23 | 5
CCOc1ccccc1/C=N/NC(=O)c1ccc(Cn2cc([N+](=O)[O-])cn2)o1 | 87* | 3 | -87 | -2
Cc1nc2ccc(CN(C)c3ccc(C(=O)N[C@@H](CCC(=O)O)C(=O)O)s3)cc2c(=O)[nH]1 | . | 53* | . | .
COc1cccc(/C=N/NC(=O)c2c(C)nc3ccc(Cl)cn23)c1O | 120* | 2 | -121 | -2
CCc1ccc(OCc2cccc(C(=O)N/N=C\c3cnn(C)c3C)c2)cc1 | 92* | . | -92 | 0
COc1cc(NC(=O)c2cc(C(C)C)on2)c(OC)cc1Cl | 82* | 0 | -82 | 3
O=C(/C=C/c1cccc(Br)c1)NCC1CCCCC1 | 2 | 0 | -2 | 2
CCOC(=O)C(=Cc1ccc(-c2ccsc2C(=O)OC)o1)C(=O)OCC | 76* | 0 | -76 | -3
Cc1cccc(OCc2nnc(SCC(=O)NCc3ccc4c(c3)OCO4)o2)c1 | . | . | . | 1
O=C(Nc1ccccc1Cl)c1ccc2c(c1)N(Cc1ccc(F)cc1)C(=O)CS2=O (centres undefined) | 82* | 5 | -82 | 0
Cc1cccc(C)c1OCc1cc(C(=O)N2CCNC(=O)C2)no1 | 11 | 2 | -11 | 2
COCCN(CC(=O)Nc1cccc(C)c1C)C(=O)/C=C/c1ccc2c(c1)OCCO2 | . | . | . | -6
COc1ccccc1OCC(=O)Nc1nc(-c2ccc(S(=O)(=O)N3CCOCC3)cc2)cs1 | 73* | 0 | -73 | 0
COc1ccccc1COC(=O)C(NC(=O)c1ccc(C)cc1)C(C)C (centres undefined) | -11 | . | 11 | -2
SMILES | SR-BI DiI inh | GRK2 aptamer HTS | SR-BI uptake up | Rin1-Abl PPI inh
CC(C)C(=O)NC(NC(=S)Nc1cccc2cccnc12)C(Cl)(Cl)Cl (centres undefined) | 74* | 3 | -74 | 4
COc1ccc(-c2cc(C(=O)Nc3nc4ccccc4s3)c3ccccc3n2)cc1OC | 75* | 0 | -75 | -3
O=C(Nc1nc2ccccc2[nH]1)NC1CCCCC1 | -21 | 3 | 21 | 3
COc1ccc(N2CCN(Cc3nc4c(c(=O)n(C)c(=O)n4C)n3CCc3ccccc3)CC2)cc1 | -15 | 4 | 15 | -3
CCOc1cc2c(cc1O)CCC1C2CCC2(C)C(O)CCC12 (centres undefined) | 0 | . | 0 | 5
COc1ccc(C(=O)c2ccc3oc(-c4ccc(OC)cc4)c(-c4ccc(O)cc4)c3c2)cc1 | 48 | 0 | -48 | 3
CC1=C(C#N)C2(O)C(=O)c3ccccc3C2(O)N1 (centres undefined) | -16 | 0 | 16 | -2
CCc1nn(C(C)C(=O)NCCN2CCN(c3cccc(C)c3C)CC2)c(=O)c2cc3occc3n12 (centres undefined) | 80* | 0 | -80 | -2
CCc1nc2ccc(C(=O)N(C)CCCN(C)C)cn2c1N(C=O)CCC(C)C | . | . | . | 0
